This is one part of a sample in which hits are shown more often than they occur.
AP complement: orthogonal test for alternative complement pathway inhibitors; Human serum alternative complement pathway, LPS-coated ELISA, C3 deposition; tested in compound mixtures; inhibition, % at 5 µM; hit rate 0.08% among 62,000;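 active means inhibition above 30% in each of the two pooled mixtures holding the compound, so the lower value exceeds 30%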
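Assay system: Human serum alternative complement pathway, C3 deposition on LPS-coated wells | Incubation: 1 h serum-compound exposure at 37 °C | Doses: 5 µM per compound in ten-compound mixtures | Read-out: Percent inhibition | Technique: ELISA with HRP anti-human C3 antibody, TMB substrate, absorbance 450 nm | Replication: Two pool placements per compound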
DAT uptake mod: human DAT dopamine uptake with cocaine, either direction. LLC-PK1 hDAT cells, [14C]-dopamine uptake with cocaine IC80; actives deviate in either direction. B-score at 10 µM. hit rate 1.3% among 110,000;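 active means Z score or B-score, a plate-position-corrected score, falls beyond the plate's 99.7% confidence bounds, in either direction; inactive means both scores lie inside the 99.7% bounds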
Candida biofilm: kills Candida albicans biofilms | C. albicans biofilm + clotrimazole, Alamar Blue | inhibition, % at 6 µM | hit rate 0.14% among 85,000 | AID 834;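 active means inhibition above 20%; inactive means inhibition below 20%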;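 further: preformed 24 hr biofilms exposed to compound for 48 hr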
D1 allo mod: allosterically modulates the human D1 dopamine receptor; HEK293 D1, CRE-luciferase, dopamine EC30 potentiation; actives deviate in either direction; B-score at 10 µM; hit rate 5.9% among 58,000;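 active means luminescence count or its row- and column-corrected plate score outside the 99.7% band of the plate's sample wells, on either side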
Target sequence (P21728 whole entry, looked up): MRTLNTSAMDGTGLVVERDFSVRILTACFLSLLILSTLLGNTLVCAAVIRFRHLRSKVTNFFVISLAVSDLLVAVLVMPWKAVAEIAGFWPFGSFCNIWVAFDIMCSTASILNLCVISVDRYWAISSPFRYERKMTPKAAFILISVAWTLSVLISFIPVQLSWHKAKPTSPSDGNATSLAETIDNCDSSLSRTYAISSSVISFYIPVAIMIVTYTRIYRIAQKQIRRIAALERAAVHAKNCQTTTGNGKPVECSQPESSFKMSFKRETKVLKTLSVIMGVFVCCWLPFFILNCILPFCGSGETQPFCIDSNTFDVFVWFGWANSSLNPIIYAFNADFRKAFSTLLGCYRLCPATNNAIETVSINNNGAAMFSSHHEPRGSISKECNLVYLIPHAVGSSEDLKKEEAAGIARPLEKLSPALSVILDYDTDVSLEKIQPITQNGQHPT
MMP-13 inhibitor: inhibitors of human MMP13; hit rate 0.07% among 65,000; MMP-13 fTHP FRET cleavage, Mca fluorescence; P45452; AID 570; inhibition, % at 4 µM;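 active means inhibition above the mean of compound-free control plate wells plus 3 SD, cut at about 14% in these data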
Each line names hits and unclear results; the compound was inactive in the other large screens.

O=C(Cc1cccc2ccccc12)N/N=C/c1ccc(Sc2nc3ccccc3s2)o1	none (no result: AP complement, Candida biofilm, D1 allo mod, MMP-13 inhibitor)
COc1ccc(/C=N/NC(=O)Cc2csc(Nc3cccc(C(F)(F)F)c3)n2)c(OC)c1	DAT uptake mod 2.7 (no result: AP complement, Candida biofilm, D1 allo mod, MMP-13 inhibitor)
CC(C)(O)c1ccccc1CC[C@@H](SCC1(CC(=O)O)CC1)c1cccc(/C=C/c2ccc3ccc(Cl)cc3n2)c1	none (no result: AP complement, Candida biofilm, D1 allo mod, MMP-13 inhibitor)
CCC(C)Nc1nc2c(c(=O)n(C)c(=O)n2C)n1Cc1cccc(C)c1 (stereo unspecified)	none (no result: AP complement)
Cc1ccc(NC(=O)Nc2ncccc2C)cc1	none (no result: AP complement, D1 allo mod, MMP-13 inhibitor)
COc1ccc(OCC(=O)Nc2sc3c(c2C(=O)NCC2CCCO2)CCC3)cc1 (stereo unspecified)	none (no result: AP complement, Candida biofilm, D1 allo mod, MMP-13 inhibitor)
Cc1ccc(C(=O)O)cc1S(=O)(=O)N1CCSCC1	DAT uptake mod -9.12
COc1ccc(NC(=O)CSC2=C(C#N)C(c3ccco3)C3=C(CCCC3=O)N2)c(OC)c1 (stereo unspecified)	DAT uptake mod -2.66
Cc1ccc(F)cc1NC(=O)C12CC3CC(C1)CC(n1cnc([N+](=O)[O-])n1)(C3)C2	none (no result: AP complement, Candida biofilm, D1 allo mod, MMP-13 inhibitor)
COc1cccc(CNc2cc(CSc3ccc(Cl)cc3)nc(C)n2)c1	none (no result: AP complement, D1 allo mod, MMP-13 inhibitor)
Cc1ccc(C(=O)CCC(=O)Nc2cccnc2)cc1C	DAT uptake mod -8.48
CCOC(=O)CN1CC23C=CC(O2)C(C(=O)Nc2cc(OC)ccc2OC)C3C1=O (stereo unspecified)	MMP-13 inhibitor 14.2
COc1cccc(NC(=O)CSC2=C(C#N)C(c3ccco3)C3=C(CCCC3=O)N2)c1 (stereo unspecified)	none (no result: AP complement, D1 allo mod)
CCOC(=O)c1ccc(NC(=O)CC2C(=O)N(c3ccc(F)cc3)C(=O)N2CCC(C)C)cc1 (stereo unspecified)	none (no result: AP complement, D1 allo mod, MMP-13 inhibitor)
CN(C)c1cccc(C(=O)OCc2cc(=O)oc3cc(O)ccc23)c1	none (no result: AP complement, Candida biofilm, D1 allo mod, MMP-13 inhibitor)
COc1ccc(OC)c(NC(=S)N2CCN(c3ccccn3)CC2)c1	DAT uptake mod -8.81 (no result: AP complement, Candida biofilm, D1 allo mod, MMP-13 inhibitor)
Cc1ccc(NC(C)c2cc(Cl)ccc2O)cc1 (stereo unspecified)	Candida biofilm 35.5 (no result: AP complement, D1 allo mod, MMP-13 inhibitor)
CN(C)CC(C)(C)CNS(=O)(=O)c1cccc(Cl)c1Cl	none (no result: AP complement, D1 allo mod, MMP-13 inhibitor)
CN1CCN(S(=O)(=O)c2ccc(Sc3nnc(-c4cccs4)n3-c3ccccc3)nc2)CC1	D1 allo mod -4.1
COC(=O)c1ccc(NC(=O)Nc2ccc(F)cc2)cc1	D1 allo mod -3.7
CC(=O)/C=C1\SC(CC(=O)O)C(=O)N1c1ccccc1 (stereo unspecified)	none (no result: AP complement, Candida biofilm, D1 allo mod, MMP-13 inhibitor)
Cn1c(=O)cc(OCC(=O)NCCCN2CCN(c3cccc(Cl)c3)CC2)c2ccccc21	D1 allo mod -5.3
CC(C)NC(=O)c1ccc(C2SCC(=O)N2Cc2ccccc2)cc1 (stereo unspecified)	none (no result: AP complement, D1 allo mod, MMP-13 inhibitor)
CCC(C)/C=C/C1=CC2=C(Cl)C(=O)C3(C)OC(=O)C(C(=O)C(C)C(C)O)C3C2=CO1 (stereo unspecified)	none (no result: AP complement, Candida biofilm, D1 allo mod, MMP-13 inhibitor)
N#Cc1c(N)oc(-c2ccco2)c1-c1ccco1	D1 allo mod 18.6
O=C1c2oc3ccc(F)cc3c(=O)c2C(c2cccc(O)c2)N1CCCN1CCOCC1 (stereo unspecified)	none
Nc1nc(SCc2ccc(Cl)cc2Cl)n[nH]1	none
CCN(CC)c1ccc(NC(=O)Nc2ccccc2C(F)(F)F)cc1	none (no result: AP complement, Candida biofilm, D1 allo mod, MMP-13 inhibitor)
NC(=O)C1=C[C@H](C2CCCCC2)C[C@H](OCc2ccc(CO)cc2)O1	none (no result: AP complement, Candida biofilm, D1 allo mod, MMP-13 inhibitor)
CC(C)(C)c1cnnn1-c1ccc(C=O)cc1	DAT uptake mod -2.7 (no result: AP complement, D1 allo mod, MMP-13 inhibitor)
COc1ccc(-c2nc(N3CCCC3)nc3nn4c(C)cc(C)nc4c23)cc1	none (no result: DAT uptake mod)
CCCCN(CCCNc1ncnc2nc[nH]c12)c1ccccc1	D1 allo mod -3.51
COc1cc(OC)cc(-c2cc3nc4c(c(N5CCN(c6cnccn6)CC5)n3n2)CCCC4)c1	D1 allo mod -3.35 (no result: DAT uptake mod)
CN(C)S(=O)(=O)c1ccc(C(=O)OCn2nnc3ccccc3c2=O)cc1	none (no result: AP complement, D1 allo mod, MMP-13 inhibitor)
O=C(NCCc1csc(-c2ccc(C(F)(F)F)cc2)n1)c1cccs1	DAT uptake mod 2.06 (no result: AP complement, D1 allo mod, MMP-13 inhibitor)
CCCN1CCC(=O)N([C@H](CSc2ccc(OC)cc2)c2ccccc2)CC1	none (no result: AP complement, Candida biofilm, D1 allo mod, MMP-13 inhibitor)
Cc1cc(S(=O)(=O)N2CCN(Cc3ccc4c(c3)OCO4)CC2)cc(C)c1N1CCCC1=O	D1 allo mod -4.63
Cc1ccc2nc(N3CCN(Cc4ccc(F)cc4)C3=O)c(C)cc2c1	DAT uptake mod 2.24
Cn1c(SCC(=O)c2ccccc2)nnc1-c1cccc(N)c1	none (no result: AP complement, D1 allo mod, MMP-13 inhibitor)
C(=C/c1ccnc2nc(SC/C=C/c3ccccc3)nn12)/c1ccccc1	none (no result: AP complement, Candida biofilm, D1 allo mod, MMP-13 inhibitor)
CCCc1nc(NCc2ccccn2)c2nnn(Cc3ccccc3F)c2n1	none (no result: AP complement, DAT uptake mod, D1 allo mod, MMP-13 inhibitor)
COC(=O)c1ccc(NC(=O)c2ccccc2SC)cc1	DAT uptake mod 3.3 (no result: AP complement, D1 allo mod, MMP-13 inhibitor)
CCC(=O)n1nc(-c2ccc(OC)cc2)nc1N	DAT uptake mod -9.55
Cc1ccc(C)c(S(=O)(=O)C(C#N)c2nc3ccccc3nc2N2CC(C)OC(C)C2)c1 (stereo unspecified)	D1 allo mod -2.66
